According to ChEMBL document CHEMBL4028911, “Discovery of a Small-Molecule Bromodomain-Containing Protein 4 (BRD4) Inhibitor That Induces AMP-Activated Protein Kinase-Modulated Autophagy-Associated Cell Death in Breast Cancer” (J Med Chem, 2017):
The source made the active and inactive calls. No cut-off for these calls is given here.

Legend:
MCF7 [1] = assay: Induction of autophagy in human MCF7 cells assessed as cytoplasmic vacuolization at 1.5 uM by electron microscopy; format: functional, cell-based
How it was run: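 MCF-7 (1.5 µM) or MDA-MB-231 (3 µM) cells treated for indicated times. Cytoplasmic vacuoles examined by transmission electron microscopy.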

MDA-MB-231 [2] = assay: Effect on AKT expression in human MDA-MB-231 cells at 3 uM measured up to 36 hrs by Western blot analysis; format: ADME, cell-based; conditions: mda-mb-231, 36 h
How it was run: (§1)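 MCF-7 (1.5 µM) or MDA-MB-231 (3 µM) cells treated for indicated times. Adherent and floating cells lysed in RIPA with 1 mM PMSF, 4°C for 1 h. Equal protein run on 10-15% SDS-PAGE, transferred to PVDF, blocked with milk or BSA, probed with primary then HRP secondary antibodies, ECL detection; β-actin as loading control.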

[3] = target: T1, Serine/threonine-protein kinase ULK1 (Homo sapiens) (UniProt O75385); assay: Inhibition of recombinant human ULK1 (1 to 649 residues) expressed in baculovirus infected Sf9 cells at 1 to 10^6 nM using MBP as substrate after 60 mins in presence of ATP by ADO-Glo assay
T1 sequence (whole entry): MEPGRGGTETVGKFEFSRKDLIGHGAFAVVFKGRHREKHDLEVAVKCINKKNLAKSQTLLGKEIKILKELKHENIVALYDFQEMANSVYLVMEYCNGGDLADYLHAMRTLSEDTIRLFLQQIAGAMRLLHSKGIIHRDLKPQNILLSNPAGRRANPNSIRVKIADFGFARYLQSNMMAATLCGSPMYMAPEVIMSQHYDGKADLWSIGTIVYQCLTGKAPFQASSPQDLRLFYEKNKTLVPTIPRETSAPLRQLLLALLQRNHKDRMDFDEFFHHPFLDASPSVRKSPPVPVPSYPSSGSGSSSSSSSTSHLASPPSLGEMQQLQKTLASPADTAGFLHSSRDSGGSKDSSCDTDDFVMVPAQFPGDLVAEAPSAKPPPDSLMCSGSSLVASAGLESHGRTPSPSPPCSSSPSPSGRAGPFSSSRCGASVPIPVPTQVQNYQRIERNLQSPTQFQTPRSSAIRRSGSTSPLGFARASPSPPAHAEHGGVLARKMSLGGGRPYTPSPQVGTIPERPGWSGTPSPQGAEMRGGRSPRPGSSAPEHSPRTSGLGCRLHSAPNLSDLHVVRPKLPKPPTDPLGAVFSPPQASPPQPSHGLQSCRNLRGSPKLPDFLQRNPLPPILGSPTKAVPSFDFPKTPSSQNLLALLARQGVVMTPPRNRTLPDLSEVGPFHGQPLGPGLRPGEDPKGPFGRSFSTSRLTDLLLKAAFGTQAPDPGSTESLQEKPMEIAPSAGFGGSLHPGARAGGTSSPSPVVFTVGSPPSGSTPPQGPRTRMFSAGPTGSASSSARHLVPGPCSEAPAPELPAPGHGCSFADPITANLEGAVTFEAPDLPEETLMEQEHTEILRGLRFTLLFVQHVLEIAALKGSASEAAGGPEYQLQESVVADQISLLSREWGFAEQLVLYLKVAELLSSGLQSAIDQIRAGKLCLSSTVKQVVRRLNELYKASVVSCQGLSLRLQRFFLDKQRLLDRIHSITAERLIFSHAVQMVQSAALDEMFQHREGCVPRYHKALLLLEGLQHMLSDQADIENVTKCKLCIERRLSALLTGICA

MCF7 [4] = assay: Effect on mTOR expression in human MCF7 cells at 1.5 uM measured up to 36 hrs by Western blot analysis; format: ADME, cell-based; conditions: mcf7, 36 h; how it was run: as §1
MDA-MB-231 [5] = assay: Antitumor activity against human MDA-MB-231 cells xenografted in ig dosed nude BALB/c mouse assessed as tumor growth inhibition administered once a day for 27 days measured every 3 days relative to control; format: functional, organism-based
How it was run: (§2)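 Female BALB/c nude mice, 6-8 weeks, 20-22 g, injected subcutaneously with 5×10^6 MCF-7 or MDA-MB-231 cells. At 100 mm³ tumor volume (V = L×W²/2), split into four groups: 25, 50 or 100 mg/kg intragastric once daily for 24 or 27 days, or vehicle. Tumor volume and body weight measured every 3 days; tumors excised and weighed at end. MCF-7 n=7, MDA-MB-231 n=6 per group.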

Mus musculus [6] = assay: In vivo Antiproliferative activity in BALB/c mouse xenografted with human MCF7 cells assessed as increase in LC3 expression at 100 mg/kg, ig administered once a day for 24 days by hematoxylin-staining based immunohistochemistry analysis; format: functional, organism-based
How it was run: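 Xenograft tumors from vehicle and 100 mg/kg groups were formalin-fixed and sectioned. Antigen retrieval by microwaving in EDTA buffer (pH 8.0) or citrate buffer (pH 6.0). […] Percentage of positive staining quantified.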

Mus musculus [7] = assay: Induction of cleavage of caspase-3 in BALB/c mouse xenografted with human MDA-MB-231 cells at 100 mg/kg, ig administered once a day for 27 days by Western blot analysis; format: functional, organism-based
How it was run: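 Female BALB/c nude mice (6-8 weeks) given 5×10^6 MCF-7 or MDA-MB-231 cells subcutaneously. At 100 mm3 tumours, dosed intragastrically once daily (25, 50, 100 mg/kg, or vehicle) for 24 or 27 days. Excised tumours lysed and probed by western blot for caspase-3 cleavage.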

[8] = target: T2, Bromodomain-containing protein 4 (Homo sapiens, UniProt O60885); assay: Inhibition of BRD4 interaction with p53 in human MDA-MB-231 cells at 3 uM by co-immunoprecipitation assay; format: cell-based
How it was run: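 Cells lysed in RIPA buffer (40 mM Tris-HCl pH 7.5, 150 mM NaCl, 0.5% NP-40, 5% glycerol, 10 mM NaF, protease inhibitors). Lysates incubated overnight at 4 °C with BRD4 or p53 antibody plus protein A/G beads, washed 3 times, resolved on 10% SDS-PAGE and blotted for AMPKα or p53.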

MCF7 [9] = assay: Downregulation of HMGB1 expression in human MCF7 cells at 1.5 uM measured up to 24 hrs by Western blot analysis; format: functional, cell-based; how it was run: as §1
MDA-MB-231 [10] = assay: Antitumor activity against human MDA-MB-231 cells xenografted in nude BALB/c mouse assessed as reduction in tumor weight at 25 to 100 mg/kg, ig administered once a day for […] measured every 3 days relative to control; format: functional, organism-based; how it was run: as §2
MCF-7 = assay: Downregulation of HMGB1 expression in human MCF-7 cells at 1.5 uM measured up to 24 hrs by Western blot analysis
[11] = target: T2, Bromodomain-containing protein 4; assay: Inhibition of recombinant human BRD4 bromodomain-2 (342 to 460 residues) expressed in Escherichia coli expression system after 120 mins by TR-FRET assay

SMILES: Cc1cc(-c2nc3sc4c(c3c(=O)[nH]2)CCN(C)C4)cc(C)c1O
- Activity (MCF7 [1]): Active
- Activity (MDA-MB-231 [2]): Non-Toxic
- inhibition [3]: inactive
- Activity (MCF7 [4]): Non-Toxic
- TGI (MDA-MB-231 [5]): Dose-dependent effect
- Activity (Mus musculus [6]): Active
- Activity (Mus musculus [7]): Active
- inhibition [8]: inactive
- Activity (MCF7 [9]): Active
- Activity (MDA-MB-231 [10]): Active
- Activity (MCF-7): Active
- IC50 [11]: 930 nM
